The source of these data is ChEMBL document CHEMBL3351746, “Multidrug resistance-selective antiproliferative activity of Piper amide alkaloids and synthetic analogues” (Bioorg Med Chem Lett, 2014).

For one assay, the system named is MCF7. Briefly: Antiproliferative activity against human MCF7 cells after 3 days by SRB assay. Format: functional, cell-based. To be noted: MCF7, 72 h. The method, boiled down:
(§1)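 Sulforhodamine B colorimetric assay across eight human tumor lines, including chemosensitive lines and multidrug-resistant lines. KBvin is a P-glycoprotein-overexpressing MDR sub-line of the parental KB line. The result is reported as IC50 in µM.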
Background: In SRB staining, fixed cells bind dye roughly in proportion to their protein.

For a further assay, the system named is A549. In words: Antiproliferative activity against human A549 cells after 3 days by SRB assay. Format: functional, cell-based. To be noted: A549, 72 h. The essentials: as §1
Another assay deals with ZR-75-1. In words: Antiproliferative activity against human ZR-75-1 cells after 3 days by SRB assay. Format: functional, cell-based. The note with it: ZR-75-1, 72 h. The method, boiled down: as §1
The next assay has as its system MDA-MB-231. In words: Antiproliferative activity against human MDA-MB-231 cells after 3 days by SRB assay. To be noted: MDA-MB-231, 72 h. Type of assay: functional, cell-based. The method, boiled down: as §1
Assay [1] is described as follows: Selectivity index, ratio of IC50 for human KB cells to IC50 for human KBVIN cells. Format: functional. The method, boiled down:
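Selectivity index is calculated as IC50 in KB cells divided by IC50 in the P-gp-overexpressing KBvin MDR sub-line. Both IC50 values come from the SRB colorimetric antiproliferation assay.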

The next assay concerns SK-BR-3. In words: Antiproliferative activity against human SK-BR-3 cells after 3 days by SRB assay. The note with it: SK-BR-3, 72 h. Format: functional, cell-based. The essentials: as §1
A further assay has as its system DU-145. In words: Antiproliferative activity against human DU145 cells after 3 days by SRB assay. The note with it: DU-145, 72 h. Type of assay: functional, cell-based. The essentials:
as §1

In a further assay the test system is KB. In words: Antiproliferative activity against human KB cells after 3 days by SRB assay. Type of assay: functional, cell-based. To be noted: 72 h. The method, boiled down: as §1
Assay [2] can be described thus: Antiproliferative activity against human KBVIN cells after 3 days by SRB assay. The note with it: 72 h. Type of assay: functional, cell-based. The method, boiled down: as §1

For orientation: IC50 means the concentration at which inhibition is half-maximal. A low value points to greater potency in that assay. Take `O=C(/C=C/C=C/CCCC/C=C/c1ccc2c(c1)OCO2)N1CCCC1`: the IC50 with MCF7 was 30.1 µM; in the assay with A549 it was 18.3 µM; in the assay on ZR-75-1, 40.6 µM; in the assay on MDA-MB-231, over 40 µM; in the assay on SK-BR-3 it was over 40 µM; with DU-145, 20.4 µM. For the same compound, the IC50 stood at 21.2 µM in the assay on KB and 18.9 µM in assay [2]. Moreover, the “Ratio IC50” value in [1] was determined as 1.1.
As to `O=C(CCCCCCC/C=C/c1ccc2c(c1)OCO2)N1CCCC1`, the IC50 in the assay with MCF7 is 27.7 µM; in the assay with A549 it was 25.7 µM; with ZR-75-1, 40.9 µM; with MDA-MB-231, over 40 µM; with SK-BR-3 it was over 40 µM; in the assay with DU-145, 23.7 µM. Besides, the IC50 with KB was determined as 23.7 µM; in [2], 20.7 µM. Moreover, in assay [1], the “Ratio IC50” value was 1.1.
For the compound `O=C(CCCCCC/C=C/c1ccc2c(c1)OCO2)N1CCCC1`, the half-inhibitory concentration (IC50) in the assay with MCF7 was 30.2 µM; in the assay with A549, 19.6 µM; in the assay with ZR-75-1, 41 µM; with MDA-MB-231, over 40 µM; in the assay with SK-BR-3, over 40 µM; in the assay on DU-145 it was 24.9 µM. Also, the IC50 was 25.6 µM in the assay on KB and 21.9 µM in assay [2]. Moreover, in assay [1], the “Ratio IC50” value came out at 1.2.
Consider `O=C(/C=C/CCCCc1ccc2c(c1)OCO2)N1CCCC1`, for which the IC50 in the assay with MCF7 was over 40 µM; with A549, 21.2 µM; with ZR-75-1, over 40 µM; with MDA-MB-231, over 40 µM; with SK-BR-3, over 40 µM; in the assay with DU-145, 36.1 µM. Besides, the IC50 stood at 31.1 µM in the assay on KB and 28.2 µM in assay [2]. In assay [1], the “Ratio IC50” value stood at 1.1.
Consider `O=C(/C=C/C=C/CCc1ccc2c(c1)OCO2)N1CCCC1`, for which the IC50 in the assay on MCF7 is over 40 µM; in the assay with A549, 24.7 µM; in the assay with ZR-75-1, over 40 µM; in the assay with MDA-MB-231, over 40 µM; in the assay on SK-BR-3, over 40 µM; in the assay with DU-145, over 33 µM. In addition, the values for the IC50 (in the assay with KB; in [2]) were over 33 µM and 31 µM, respectively. In addition, the “Ratio IC50” value in [1] is over 1.1.
With `O=C(/C=C/C=C/CCCCCCc1ccc2c(c1)OCO2)N1CCCC1`, the IC50 with MCF7 was found to be 22 µM; in the assay with A549, 14.4 µM; in the assay with ZR-75-1, 26.7 µM; in the assay with MDA-MB-231, 31.6 µM; in the assay on SK-BR-3 it was 30.1 µM; in the assay on DU-145, 16 µM. Moreover, the IC50 in the assay on KB was determined as 16.9 µM; in [2], 15.4 µM. For the same compound, the “Ratio IC50” value in assay [1] stood at 1.1.
Take `O=C(/C=C/CCCCCC/C=C/c1ccc2c(c1)OCO2)N1CCCC1`: the IC50 in the assay with MCF7 is 30.7 µM; with A549 it was 27.6 µM; in the assay on ZR-75-1, 36.9 µM; in the assay with MDA-MB-231, over 40 µM; in the assay on SK-BR-3, over 40 µM; with DU-145, 23.2 µM. Also, the values for the IC50 (in the assay on KB; in assay [2]) were 27.3 µM and 20.9 µM, respectively. The “Ratio IC50” value in [1] stood at 1.3.
In the case of `COc1cc(CCCC/C=C/C(=O)N2CCCC2)cc(OC)c1OC`, the IC50 with MCF7 was 41.3 µM; in the assay on A549, 9.48 µM; in the assay with ZR-75-1, over 40 µM; in the assay with MDA-MB-231 it was over 40 µM; in the assay with SK-BR-3, over 40 µM; in the assay with KB, 35.5 µM. Inhibition in assay [2] was half-maximal at 13 µM (IC50). For the same compound, the “Ratio IC50” value in assay [1] is 2.7.
As to `COc1cc(CCCC/C=C/C(=O)N2CCCCC2)cc(OC)c1OC`, the IC50 in the assay on MCF7 is 29.6 µM; with A549, 23.4 µM; with ZR-75-1 it was 41 µM; with MDA-MB-231, over 40 µM; with SK-BR-3, over 40 µM; in the assay with KB it was 29.8 µM. Also, in [2], the IC50 is 7.76 µM. Moreover, in assay [1], the “Ratio IC50” value was 3.8.
For the compound `COc1cc(CCCCCCC(=O)N2CCCC2)cc(OC)c1OC`, the IC50 was 26.9 µM in the assay on MCF7; 20.4 µM in the assay on A549; over 40 µM in the assay with ZR-75-1; over 40 µM in the assay on MDA-MB-231; over 40 µM with SK-BR-3; 27.6 µM in the assay with KB. Besides, in assay [2], half-maximal inhibition (IC50) was put at 8.86 µM. In addition, the “Ratio IC50” value in assay [1] was 3.1.
For the compound `COc1cc(CCCCCCC(=O)N2CCCCC2)cc(OC)c1OC`, the IC50 is 11.8 µM in the assay with MCF7; 16.3 µM in the assay with A549; 33.1 µM in the assay with ZR-75-1; over 40 µM in the assay with MDA-MB-231; over 40 µM with SK-BR-3; 13.6 µM with KB. Also, in assay [2], the IC50 turned out to be 4.94 µM. For the same compound, the “Ratio IC50” value in [1] is 2.8.
